Assay results: the EternaBench riboswitch data

Tested on: MS2 coat protein
Assay: apparent Kd, MS2 coat protein; higher = weaker binding; RNA-MaP array; FMN 200 µM where present
Procedure, shortened: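 Apparent Kd: the median of filtered binding-curve fits from single clusters. Designs were transcribed on Illumina sequencing-chip clusters by stalled E. coli RNA polymerase and titrated with SNAP-549-labelled MS2 coat protein from 0.7 or 1.5 nM, doubling to 3 µM, in 100 mM Tris-HCl pH 7.5, 80 mM KCl, 4 mM MgCl2, BSA, DTT, yeast tRNA and Tween-20. Each series ran without and then with constant ligand, and green signal was normalised to red-channel RNA signal and control-cluster median Fmax.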

[1] = designed as: OFF switch for flavin mononucleotide, no ligand
[2] = ligand present: flavin mononucleotide, designed as: OFF switch for flavin mononucleotide
[3] = designed as: ON switch for flavin mononucleotide, no ligand
[4] = ligand present: flavin mononucleotide, designed as: ON switch for flavin mononucleotide

Sequence | apparent Kd [1] [nM] | apparent Kd [2] [nM] | apparent Kd [3] [nM] | apparent Kd [4] [nM]
ACAUGACAUGAGGAUCACCCAUGUGAGGAUAUGCGAAAAAAAUUUUUAAAAAAAAUUGGCAGAAGGCACAAAAU | 121 | 139 |  | 
ACAUGAGAGUUAGGAUAUCUUGUACCUACAUGUGACAUGAGGAUCACCCAUGUGGUAAGUAUGAGGGAGAAGGAACAGAUAUGU |  |  | 43.9 | 33.9
ACAUGAGGAUCACCCAUGUACAUGGGUAUUAUUGUUUGUUACUAGGAUAUGUAUUUGAAUUUACAACAGAAGGAGUAUUAAUGU | 1160 | 632 |  | 
ACAUGAGGAUCACCCAUGUAGAGUGAAGAAGGUAGAUACUUAUGACUCUCCCAUGUACAUAGGACUGAGGAUAUUCUAAUAAUU |  |  | 23.4 | 18.9
ACAUGAGGAUCACCCAUGUAUAGAUUUGAAUGUUAAGUUACGUAGGAUAUCGUGUUUAGUAUGAUCGAGAAGGACGAUCUGAUA |  |  | 25.8 | 20.8
ACAUGAGGAUCACCCAUGUGAUGAUCUCCCAUGUCAUAUUUCAGAAGGCUCGCGUGUUUGAUGAGAGAGGAUAUGGAAUAUGCG | 208 | 152 |  | 
ACAUGAGGAUCACCCAUGUGGACAUAGGAUAUUGGUGAUCAGGCGUGUUAUACAGGAUAGGUCUGCGAGAAGGGUGUGCGUUGC |  |  | 406 | 218
ACAUGAGGAUCACCCAUGUUCACAUAGGAUAUUGAUUAUAUUGGAUAUAGAAUAUUUAUAAUACACAAGAAGGAUGCAAGAUGG |  |  | 16.4 | 13.5
ACAUGAGGAUCACCCAUGUUCACAUAGGAUAUUGAUUAUAUUGGUUUAAGAAUAGUAAUUGACCACAAGAAGGAUGCCUGAUCU |  |  | 12.2 | 9.7
ACAUGAGGAUGAGGAUAUUCAUCCAUGAGGAUAGAAGAAGGCAUACAUGAGGAUCACCCAUGUAUACACAUGAGGAUCCCUUAU | 44.5 | 121 |  | 
ACAUGAUACAAGAAGGAUGAAUUAGAUUUGAUCAUAGGAUAUUGUUAUAUUGUUUACUCUAAUAACAUGAGGAUCACCCAUGUA |  |  | 10.4 | 6.94
ACAUGAUCAGGAUAUACAUGAGGAUCACCCAUGUUUAUCAAAAAAGGGCCUUCUACAUGUAGAAGGGAUCUUGU | 14.8 | 15.1 |  | 
ACAUGAUCAGGAUAUACAUGAGGAUCACCCAUGUUUAUCAAAAAAGGGCUUUCUACAUGUAGAAGGGAUCUUGU | 21.8 | 39.9 |  | 
ACAUGUAAUGUAGGAUAUUUUACACAUGAGGAUCACCCAUGUGACCAGAGGCUUUGCUAUGAGUAAAAGAAGGGUAUGUACAUG | 61.8 | 60.4 |  | 
ACAUGUACAGGAUAUACAUGAGUGAUACACGUAUUUCCACUACAUGAGGAUCACCCAUGUAGAAGGGUACAUGA | 50.2 | 19.5 |  | 
ACAUUUUAUGCAGGAUAUUGACAUAUAUUUAAACAAGAAGGGCAUUACAUGAGGAUCACCCAUGUUAUAUUGGUAUAUAAGUUC | 17.4 | 14.8 |  | 
ACCAAUGCAGGAUAUACAUGAGGAUCACCCAUGUAUAACCUACAUAGGUGAUCCUCAUGUAGAAGGGCAUUGGA | 12.8 | 10 |  | 
ACCAGGGAUUCAGGAUAUAUUAGCCGAGGCCGCGUAGAAGGGAAAUCCUGACAUGAGGAUCACCCAUGUCGACCCGCCUUCCAC |  |  | 22.8 | 24.2
ACCAGUGACACAGGAUAUCCGUGCAUGUAGCACGGAGAAGGGUGUUCCAAUCAACUCACAUGAGGAUCACCCAUGUGCUACUUG |  |  | 176 | 59.8
ACCAUUUACUAAUCCUCUAUACAUGAGGAUCACCCAUGUUUUGAGGAUAUCAUCGUUCGCCGCGUUGAGAAGGCAAAACAUUCG | 18.7 | 52.9 |  | 
ACCAUUUACUAGUUUUCUAUACAUGAGGAUCACCCAUGUUUUGAGGAUAUCAGCGUGAAACACGCUGAGAAGGCAAAACAUUCG | 181 | 342 |  | 
ACCCGACAUGAGGAUCACCCAUGUAAACAAUCAUGAGGAUAUCCGGAGCAAGUGCUCCAGGGAGAAGGCAUAAAAG |  |  | 76.3 | 42.2
ACCGAAUGAACAUGAGGAUCACCCAUGUACCCGAAAGGGAAUGAGGAUAUCGAUAGCAAAGCUAUCGAGAAGGCAUGGGUCGGU |  |  | 573 | 169
ACCGCUCGAGGAUAUACAUGAGGAUCACCCAUGUAACCCAGAAGCAAGGCCUCAGGAUGUAGAAGGCGACGCAA | 14 | 14.2 |  | 
ACCUCACAUGAGGAUCACCCAUGUCAGGAUAUUCAAACAGGCGGAACUCCGCCUUCUCGAAGAAGGGACAUUAA | 16.2 | 72.4 |  | 
ACCUCACAUGAGGAUCACCCAUGUUAGGAUAUCUCGAUGCUCCGCGGGCGGGAGCAUCAGAGAAGGAACGUGCA | 20.1 | 21.8 |  | 
ACCUUACAUGAGGAUCACCCAUGUUAGGAUAUCUCGCUUGCGCAAUCACAGCACAAGCAGAGAAGGGACGCGGG | 28.1 | 32.5 |  | 
ACGACUAGAGGAUAUACAUGAGGAUCACCCAUGUAACUGUCAGGAGACUGACGGAGAUGUAGAAGGCUAGUCGA | 16.6 | 39.2 |  | 

Sequence | apparent Kd [1] [nM] | apparent Kd [2] [nM] | apparent Kd [3] [nM] | apparent Kd [4] [nM]
ACGAGACUCGUGAGGAUAUCGUGUUGUAAGCAGAUCGAGAAGGCACAUGAGGAUCACCCAUGUUUACUGCCACA | 17 | 21.9 |  | 
ACGAGGGUUACAGGAUAUGAAGCUAAAACGGCGUUAGAAGGGUAUACAGAGUUACAUGAGGAUCACCCAUGUUGUGACUUCGAA | 33.6 | 41 |  | 
ACGCCCUGAGGAUAUCUCAUCCCGCACAUGAGGAUCACCCAUGUUCUCCUCCGGGCUCCGAGAGAAGGCAGGCCCA | 54.7 | 95.2 |  | 
ACGCUUUGGGAGAAGGUACGUUAAUUUUUUUCCACAUGAGGAUCACCCAUGUAAGGAUAUCCCGUCGUUAAAUAGGCUACAGCA | 9.59 | 9.37 |  | 
ACGGAACAUGAGGAUCACCCAUGUAUCUGAAAUAUGGACUCACAGGAUAUCCAGAGUUGCCAAUCGGAGAAGGGUGACUCCAGA |  |  | 20.1 | 16.7
ACGGCAGUCGAAGGAUAUGGUUACAUGAGGAUCACCCAUGUCUAGGGUCUAAUUAGGUAUAAUUACCAGAAGGUCGAAGGCCUA | 90.5 | 123 |  | 
ACGGCUUAGUCAGGAUAUACAAGAUUGUGAGACUACAUGAGGAUCACCCAUGUAGAAGGGACUAAUCGUCUGAACAUUGCUUUC | 7.58 | 22.1 |  | 
ACGGUGGUCACAGGAUAUCCGGCCCGCGUGCCUGGAGAAGGGUGACUCAGAACCACAUGAGGAUCACCCAUGUGCCUUACCGUA |  |  | 52.6 | 23.9
ACGUACUGAGGAUAUACGAACAUGUCAAAAGACGUGAAGGGACAUGAGGAUCACCCAUGUAGAAGGCAGUACGA | 42.2 | 194 |  | 
ACGUAUCGUGUAGGAUAUGACACAGGAAACUGGUCAGAAGGACAUGAGGAUCACCCAUGUAGAGUAUGUUAGGAUGACGUAUGC | 43 | 261 |  | 
ACGUCGAGCCAGAAGGCAACAUGAGGAUCACCCAUGUAGUCCGGCUCGUGUUGAGGAUAUGGCACCCGCGCGGAAGGCGCAGGU | 5.12 | 6.62 |  | 
ACGUGUCGUGUAGGAUAUGACACAGGAAACUGGUCAGAAGGACAUGAGGAUCACCCAUGUAAAAUGUUUAAGAAUGACGUAUGC | 49.3 | 94.9 |  | 
ACGUGUCGUGUAGGAUAUGACACAGGAAACUGGUCAGAAGGACAUGAGGAUCACCCAUGUAGAGUGUGUUAGGAUGACGUAUGC | 51.9 | 199 |  | 
ACGUGUUAUACAGGAUAUGUAUAGGUAUAAUCAUACAGUUAUUAAUUAAUGACAGAAGGGUAAACAUGAGGAUCACCCAUGUCA | 511 | 248 |  | 
ACUAAUAGAGGAUAUACAGUUUAUUACAUGAGGAUCACCCAUGUUCUUCAAUGUAUAUAAGUAGAAGGCUAUGGAA | 43.3 | 187 |  | 
ACUAAUUAGUGAGGAUAUACAUAAUUUAUAACUGUAGAAGGCACAAACCUCAAUACAUGAGGAUCACCCAUGUGGUAUAUAAAU | 244 | 434 |  | 
ACUAUACGAGGAUAUGCUGUCAGUACUCCGAGGUUAGUUUGACAUGAGGAUCACCCAUGUAGAAGGCGUUUACU | 24.8 | 22.2 |  | 
ACUAUAUAUGAGAAGGUGAAGUGGAAACAUGAGGAUCACCCAUGUAAUACGAAGCGUAUUUUUAUCAAGGAUAUCAUAUAUAGA |  |  | 10.2 | 8.02
ACUCGACAUGAGGAUCACCCAUGUGAGGAUAUGGCCUGUUUGGCGUGUGCUGGCUCUGUCAGAAGGCGCGUGGG | 41.7 | 89.3 |  | 
ACUGACAUGAGGAUCACCCAUGUCUUGAAUAGGUCAAAUUCACAGGAUAUGCACUUGGACAGGGUGCAGAAGGGUGAUGCAAUG |  |  | 57 | 12.2
ACUGGUCGAGGAUAUACAUGAGGAUCACCCAUGUCGAUCAACCAGCGAUAGCUGGAAUGUAGAAGGCGACCAGU | 200 | 446 |  | 
ACUUAUCAUGUAGGAUAUGCGUGGCGAAGCUAUGCAGAAGGACAUGAGGAUCACCCAUGUUUUAGCGUCUGCGUACAGAUGCGU | 54 | 192 |  | 
ACUUUACAUGAGGAUCACCCAUGUUUUGGUGGAUCAGGAUAUAAAUUGAAUGAGUUUUAGUUAGAAGGGAUAUUUA |  |  | 89.8 | 99
AGAAACUACGAGAAGGACAUGUGGUCCUUCAGUUACAUGAGGAUCACCCAUGUAGGAUAUCGUAGUUUCAGGAUCGUGAGAUCC | 42 | 12.5 |  | 
AGAAACUAGGAGAAGGACAUAUGACCAAGACGAAACAUGAGGAUCACCCAUGUAGGAUAUCCUAGUUUCAGGAUCGUGAGAUCA | 5.47 | 7.97 |  | 
AGAAUGAUGUCAGGAUAUGACGCUGAGAGCACGUCAGAAGGGACAUGAGGAUCACCCAUGUCGGGCUAAUGAAGCUAUGGCACU | 8.86 | 11.7 |  | 
AGACCGCUACGCCGGUUUCACGCACAGGAUAUGCGGUUACAUGAGGAUCACCCAUGUGGCCAUGUGCAGAAGGGUGGUUCGUGC |  |  | 21.2 | 14.9
